EP2 mod = modulators of human EP2 prostaglandin E2 receptor. EP2-expressing cells, cAMP HTRF FRET, PGE2 co-stimulation. induction, % at 25 µM. 0.83% of 260,000 active. AID 940;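 active means compounds whose cAMP rise, as percent of the full-agonist control response, exceeds 60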;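 further: rat C6 glioma line stably carrying human EP2 under a CMV promoter; the protocol text gives 20 µM as final concentration; 100% = response of wells given 1 µM PGE2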
Target sequence (P43116 whole entry, looked up): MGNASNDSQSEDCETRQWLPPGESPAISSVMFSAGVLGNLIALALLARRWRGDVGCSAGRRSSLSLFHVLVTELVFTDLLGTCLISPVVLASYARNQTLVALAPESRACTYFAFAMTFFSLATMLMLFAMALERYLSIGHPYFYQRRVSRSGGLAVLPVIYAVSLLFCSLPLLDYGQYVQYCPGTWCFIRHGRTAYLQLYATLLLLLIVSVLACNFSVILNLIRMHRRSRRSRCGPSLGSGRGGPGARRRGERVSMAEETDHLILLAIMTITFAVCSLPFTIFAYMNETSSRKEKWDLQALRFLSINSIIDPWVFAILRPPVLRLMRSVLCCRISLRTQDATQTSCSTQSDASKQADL
KLK5 inh = blocks human kallikrein 5 protease activity; Q9Y337; recombinant hK5, fluorogenic AMC substrate cleavage; inhibition, % at 5 µM; 0.59% of 210,000 active;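 active means inhibition of 40% or more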;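 further: 0% = enzyme controls without compound and 100% = no-enzyme blanks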
Target sequence (Q9Y337 67-293 limits assumed): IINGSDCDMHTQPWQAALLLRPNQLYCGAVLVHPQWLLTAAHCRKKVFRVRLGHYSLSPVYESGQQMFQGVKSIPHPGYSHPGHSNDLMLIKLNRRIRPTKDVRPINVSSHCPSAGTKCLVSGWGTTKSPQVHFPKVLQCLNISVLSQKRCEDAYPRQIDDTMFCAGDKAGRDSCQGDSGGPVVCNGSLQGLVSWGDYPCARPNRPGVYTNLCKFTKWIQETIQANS
FXIa inh = inhibitors of human coagulation factor XIa; AID 798; purified FXIa, Boc-Glu-Ala-Arg-AMC fluorogenic substrate; P03951; inhibition, % at 5 µM; 0.14% of 220,000 active;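 active means inhibition of at least 40%; inactive means inhibition below 40%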;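 further: fluorescence of freed AMC excited at 355 nm; 0% = enzyme without compound and 100% = no enzyme blank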
FXIIa inh 1536 = blocks human coagulation factor XIIa protease activity; P00748; purified FXIIa, Boc-QGR-AMC fluorogenic substrate, 2 h; inhibition, % at 5 µM; 0.3% of 220,000 active; in the data active means inhibition above about 40%;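 further: 0% = enzyme with no compound and 100% = blank without enzyme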
thrombin 1536 = thrombin (human) inhibition; inhibition, % at 5 µM; 0.26% of 220,000 active; AID 1046; P00734; alpha-thrombin, Boc-VPR-AMC fluorogenic substrate cleavage;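 active means inhibition at or above 40%; inactive means inhibition below 40%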;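 further: 0% = enzyme with no compound and 100% = wells without enzyme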
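signal = AMC fluorescence, 355/460 nm | material = human alpha-thrombin enzyme | control set = enzyme without compound as high, wells lacking enzyme as low | times = reaction at room temperature | read-out basis = percent inhibition scaled between no-compound controls and no-enzyme blanks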
PGE2 EP2 inh = blocks the human prostaglandin E2 receptor EP2. C6 glioma cells expressing human EP2, cAMP TR-FRET; cells stimulated with saturating PGE2. AID 1422. 0.52% of 260,000 active. inhibition, % at 25 µM;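 active means percent inhibition above 40 after rounding to a whole number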;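 further: rat C6 glioma host cells with rolipram phosphodiesterase inhibitor present; the protocol text gives 20 µM as final concentration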
* hit, by the source's call. A selection: hits, their analogues and other compounds. The true share with any hit is near 2.1%.

How did O=C(NCc1nc(-c2ccncc2)n[nH]1)C(c1ccccc1)C1CCCCC1 (stereo unspecified) do in these assays?
EP2 mod: 13; PGE2 EP2 inh: 11

How did O=C(c1cc2nc(-c3ccco3)cc(C(F)(F)F)n2n1)N1CCCc2ccccc21 do in these assays?
EP2 mod: 36; KLK5 inh: -12; FXIa inh: 1; FXIIa inh 1536: 9; thrombin 1536: -5; PGE2 EP2 inh: 1

What do the screens show for `Cc1ccc(C2=NN(S(=O)(=O)c3ccccc3)C(c3ccccc3O)C2)cc1` (stereo unspecified)?
EP2 mod: 48; KLK5 inh: 29; FXIa inh: 33; FXIIa inh 1536: 103*; thrombin 1536: 20; PGE2 EP2 inh: 13

What do the screens show for `C=CCNc1nc(SCC=C)nc2ccsc12`?
EP2 mod: 25; KLK5 inh: -8; FXIa inh: 3; FXIIa inh 1536: 14; thrombin 1536: 1

Results for CCc1nccn1C(=O)c1cnn2c(C(F)F)cc(-c3ccccc3)nc12 ?
EP2 mod: -25; KLK5 inh: 2; FXIa inh: 11; FXIIa inh 1536: 16; thrombin 1536: 76*; PGE2 EP2 inh: 12

How did COc1ccc(OC)c(C(=O)CSc2nnc(-c3ccc(C(C)(C)C)cc3)o2)c1 do in these assays?
EP2 mod: 28; PGE2 EP2 inh: 8

How did Cn1c(CNc2ccccc2C#N)c(C#N)c2ccccc21 do in these assays?
EP2 mod: -25; PGE2 EP2 inh: 8

Results for Cn1c(SCC(=O)Nc2ccc3c(c2)OCO3)nnc1-c1ccccc1 ?
EP2 mod: -15; PGE2 EP2 inh: 12

How did O=C1SCCC1NC(=O)C(c1ccccc1)c1ccccc1 (stereo unspecified) do in these assays?
EP2 mod: 15; KLK5 inh: 94*; FXIa inh: 60*; FXIIa inh 1536: 40*; thrombin 1536: 14; PGE2 EP2 inh: 2

How did Cc1ccc(SCN2CCCCC2)cc1 (tested in a mixture with another compound) do in these assays?
EP2 mod: 26; PGE2 EP2 inh: 52*

Results for O=c1c(Cl)c(Nc2cccc(Cl)c2)cnn1-c1nc2ccccc2s1 ?
EP2 mod: -62; KLK5 inh: -4; FXIa inh: -3; FXIIa inh 1536: 3; thrombin 1536: -7; PGE2 EP2 inh: 10

What do the screens show for `OC(c1ccccc1)(c1ccc(F)cc1)C(c1ccccc1)N1CCOCC1` (stereo unspecified)?
EP2 mod: 61*; KLK5 inh: 5; FXIa inh: -4; FXIIa inh 1536: 14; thrombin 1536: -1; PGE2 EP2 inh: 6

What do the screens show for `CC(=O)c1ccccc1OCC(O)Cn1c(C)nc2ccccc21` (stereo unspecified)?
EP2 mod: -4; PGE2 EP2 inh: 6

Results for COc1ccc(OC)c(NC(=O)C2CCCN(S(=O)(=O)c3cccc4cccnc34)C2)c1 (stereo unspecified) ?
EP2 mod: -22; KLK5 inh: 57*; FXIa inh: 15; FXIIa inh 1536: 14; thrombin 1536: 23; PGE2 EP2 inh: 10

How did OCc1ccccc1O[C@@H]1O[C@H](CO)[C@@H](O)[C@H](O)[C@H]1O do in these assays?
EP2 mod: 2; PGE2 EP2 inh: 9

What do the screens show for `COc1ccccc1NC(=S)N(Cc1cc2ccc(C)c(C)c2[nH]c1=O)C1CCCCC1`?
EP2 mod: -9; PGE2 EP2 inh: 8

What do the screens show for `CC(C)C(OC(=O)c1cccs1)C(=O)NCc1ccc2c(c1)OCO2` (stereo unspecified)?
EP2 mod: -4; KLK5 inh: 24; FXIa inh: 31; FXIIa inh 1536: 57*; thrombin 1536: -5; PGE2 EP2 inh: 10

How did O=C(Cn1nc(-c2ccc3c(c2)OCCO3)ccc1=O)Nc1ccc(S(=O)(=O)N2CCCC2)cc1 do in these assays?
EP2 mod: -17; PGE2 EP2 inh: 9

Results for COC(=O)CN1C(=O)C2(SC(NC(C)=O)=NN2C(C)=O)c2ccccc21 (stereo unspecified) ?
EP2 mod: -10; PGE2 EP2 inh: 15

What do the screens show for `O=c1[nH]cnc2c1sc1nc3c(c(-c4ccc(Cl)cc4)c12)CCC3`?
EP2 mod: 61*; KLK5 inh: -10; FXIa inh: -9; FXIIa inh 1536: -2; thrombin 1536: -6; PGE2 EP2 inh: 10

What do the screens show for `N#CC(Cc1ccncc1)C(=O)Nc1ccc(Br)cc1` (stereo unspecified)?
EP2 mod: -39; PGE2 EP2 inh: 14

What do the screens show for `NC(=O)C1CCN(C(=O)CCCSc2nc(-c3ccco3)cc(C(F)(F)F)n2)CC1`?
EP2 mod: -16; PGE2 EP2 inh: 15

What do the screens show for `CCN1/C(=C/c2ccc3cc(OC)ccc3[n+]2CC)Sc2cc(NC(C)=O)ccc21`?
EP2 mod: -9; PGE2 EP2 inh: 17

Results for CCC(C)(C)n1nnnc1C(C(C)C)N(Cc1ccco1)Cc1cc2cc3c(cc2[nH]c1=O)OCO3 (stereo unspecified) ?
EP2 mod: 56; KLK5 inh: 1; FXIa inh: 10; FXIIa inh 1536: 13; thrombin 1536: 2; PGE2 EP2 inh: 8

What do the screens show for `CCOc1ccc2[nH]c(=O)c(CN(CCc3ccccc3C)C(=O)CC)cc2c1`?
EP2 mod: -29; PGE2 EP2 inh: 5

What do the screens show for `CNC(=O)CSc1nc2nc(C)cc(C)n2n1`?
EP2 mod: 12; KLK5 inh: 3; FXIa inh: 0; FXIIa inh 1536: 17; thrombin 1536: 2; PGE2 EP2 inh: 18

How did N#CC1(Nc2ccc(-c3ccc(NC4(C#N)CCCC4)cc3)cc2)CCCC1 do in these assays?
EP2 mod: -19; PGE2 EP2 inh: 55*

What do the screens show for `N#Cc1c(Cl)nc(SCc2ccccc2)nc1-c1ccccc1`?
EP2 mod: 16; KLK5 inh: 6; FXIa inh: 3; FXIIa inh 1536: 12; thrombin 1536: 2; PGE2 EP2 inh: 61*

How did CNC(=O)COC(=O)c1ccc(Cl)c(S(N)(=O)=O)c1 do in these assays?
EP2 mod: 14; KLK5 inh: 49*; FXIa inh: 21; FXIIa inh 1536: 26; thrombin 1536: 13; PGE2 EP2 inh: 13

What do the screens show for `O=C(O)c1ccc(-n2nc(C(F)(F)F)c3c2-c2ccoc2CC3)cc1`?
EP2 mod: -14; KLK5 inh: 2; FXIa inh: 4; FXIIa inh 1536: 17; thrombin 1536: 1; PGE2 EP2 inh: 8

How did CCn1nc(C)c(Br)c1C(=O)Sc1ccccc1Cl do in these assays?
EP2 mod: 68*; KLK5 inh: 4; FXIa inh: 2; FXIIa inh 1536: 3; thrombin 1536: 0; PGE2 EP2 inh: 10

What do the screens show for `COc1ccc2c(c1)O[C@@H](c1cccc(C(F)(F)F)c1)[C@H](OC(=O)NCCc1ccc(OC)c(OC)c1)C2=O`?
EP2 mod: 39; KLK5 inh: -9; FXIa inh: 3; FXIIa inh 1536: 13; thrombin 1536: 2

What do the screens show for `CC(=O)NC1(c2ccc(F)cc2)CCN(Cc2c(C)oc3ccccc23)CC1`?
EP2 mod: -42; PGE2 EP2 inh: 3
